CAL PDZ FP-1 – inhibitors of human CAL PDZ peptide binding. purified CAL PDZ, TMR-peptide fluorescence polarization, 1 h. inhibition, % at 24.9 µM. actives 0.92% (n = 300,000);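 active = mean inhibition of at least 30% with at least half of replicates also reaching 30%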;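 note: 0% = DMSO neutral control and 100% = excess unlabeled competitor peptide PRC23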
PvdQ acylase – P. aeruginosa PvdQ acylase inhibition; actives 0.063% (n = 340,000); purified PvdQ acylase, fluorescence plate reader; inhibition, % at 10 µM; AID 488965; in the data active = inhibition above about 30%, passing the limit was not always enough;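 note: 0% = vehicle neutral wells and 100% = reference inhibitor wells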
miR-122 sensor – blocks miR-122 activity in Huh7 sensor cells. Huh7 miR-122 Renilla luciferase sensor, 48 h; neutral wells = 0, positive control = 100. activation (reporter increase), % at 12.5 µM. actives 0.3% (n = 340,000). AID 602342;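 active = mean replicate activation score at least 90 and every replicate individually at or above 90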;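 note: higher luciferase means less miR-122 activity so hits act as miR-122 inhibitors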
CAL PDZ FP-2 – blocks peptide binding to human CAL PDZ domain. Q9HD26. purified CAL PDZ, TMR-peptide fluorescence polarization, 1 h. inhibition, % at 20 µM. actives 0.02% (n = 330,000);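 active = highest replicate inhibition of at least 40%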;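 note: plate controls were DMSO neutral control wells for no effect and unlabeled competitor peptide control wells for full effect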
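Assay system – tagged CAL PDZ protein CerCALP, purified · Timing – 1 h at RT · Compound – single point, 20 µM · Measured by – fluorescence polarization from S- and P-plane intensities, G-factor corrected · Evaluation – inhibition from polarization loss · Probe or stimulus – TMR reporter peptide T*-PRC34 · Buffer or medium – pH 7.4 phosphate-saline buffer, reducing agent, detergent, IgG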
Starred values were filed as active, the others as inactive; ! = a repeat was not active; [ ] = remark or other dose. A selection: hits, their analogues and other compounds. The true share with any hit is near 0.95%.

What do the screens show for `COC(=O)c1ccc(CN2CCN(CCC(C)C)C(CCO)C2)cc1` (stereo not given)?
CAL PDZ FP-1: -2; PvdQ acylase: -12; CAL PDZ FP-2: -1

How did Cc1cc(C(=O)Nc2cccc3c2O[C@H](CN(C)S(=O)(=O)c2ccc(Cl)cc2)[C@@H](C)CN([C@H](C)CO)C3=O)n(C)n1 do in these assays?
miR-122 sensor: -1[16.7 µM]

What do the screens show for `COCC(=O)Nc1ccc(S(=O)(=O)NCCc2ccccc2)cc1`?
PvdQ acylase: -1; miR-122 sensor: 118*; CAL PDZ FP-2: 0

Results for CC(C)C1CC(=O)NC(SCC(=O)Nc2ccc(Br)cc2)=C1C#N (stereo not given) ?
CAL PDZ FP-1: 57*; PvdQ acylase: -15; miR-122 sensor: 12; CAL PDZ FP-2: 0

Results for O=C(C[C@H]1C[C@@H]2c3cc(NC(=O)Nc4ccccc4)ccc3O[C@@H]2[C@H](CO)O1)NCc1cccc(F)c1 ?
miR-122 sensor: 3[16.7 µM]

What do the screens show for `O=C(/C=C/c1ccco1)Nc1ccc(-c2nc3ccccc3[nH]2)cc1`?
CAL PDZ FP-1: -4; PvdQ acylase: -10; miR-122 sensor: 101*; CAL PDZ FP-2: -2

What do the screens show for `CN(Cc1c(C(=O)N/N=C/c2ccccc2F)nnn1-c1nonc1N)c1ccccc1`?
CAL PDZ FP-1: -3; PvdQ acylase: -12; miR-122 sensor: 2; CAL PDZ FP-2: -3

Results for CCc1ccc(NS(=O)(=O)c2ccc(OC)c3ncccc23)cc1 ?
CAL PDZ FP-1: 1; PvdQ acylase: -2; miR-122 sensor: 173*; CAL PDZ FP-2: 0

What do the screens show for `CN(C(=O)c1ccco1)c1nc(-c2ccc(F)cc2)cs1`?
PvdQ acylase: 0; miR-122 sensor: 1; CAL PDZ FP-2: 0

Results for COc1cccc(C(=O)NCCOc2cc(C)cc(C)c2)c1 ?
CAL PDZ FP-1: 38*; PvdQ acylase: -10; miR-122 sensor: -2; CAL PDZ FP-2: -2

How did CCOc1cc(N2CCOCC2)c(OCC)cc1NC(=O)COC(=O)c1ccc([N+](=O)[O-])o1 do in these assays?
CAL PDZ FP-1: 92*; PvdQ acylase: -19; miR-122 sensor: -2; CAL PDZ FP-2: 0

Results for COCCNC(=S)N(CCO)Cc1cc2cc3c(cc2[nH]c1=O)OCO3 ?
CAL PDZ FP-1: 82*; PvdQ acylase: -8

How did O=C(NNc1c([N+](=O)[O-])cc(C(F)(F)F)cc1[N+](=O)[O-])c1ccco1 do in these assays?
CAL PDZ FP-1: 0; PvdQ acylase: -2; CAL PDZ FP-2: -3

What do the screens show for `Cc1ccc(NC(=O)c2ccc(=O)n(CC(=O)Nc3c(C)cc(C)cc3C)n2)cc1`?
CAL PDZ FP-1: -2; PvdQ acylase: -7; miR-122 sensor: -6; CAL PDZ FP-2: -3

How did C[C@H](CO)N1C[C@H](C)[C@@H](CN(C)Cc2ccc(Cl)c(Cl)c2)Oc2c(NS(=O)(=O)c3cccs3)cccc2C1=O do in these assays?
CAL PDZ FP-1: 0; PvdQ acylase: 6; miR-122 sensor: 95*!; CAL PDZ FP-2: 1

Results for O=C(OCC(=O)N1CCN(C(=O)c2ccco2)CC1)c1cc(S(=O)(=O)Nc2ccc(Cl)cc2)ccc1O ?
CAL PDZ FP-1: 53*; PvdQ acylase: -9; CAL PDZ FP-2: -2

Results for COc1ccc2[nH]c(=O)c(CN(C(=O)c3cccnc3)c3ccc(C)cc3C)cc2c1 ?
CAL PDZ FP-1: 34*; PvdQ acylase: -17; miR-122 sensor: 3; CAL PDZ FP-2: -1

Results for CS(=O)(=O)N1CCC(C(=O)Nc2cc(Cl)cc(Cl)c2)CC1 ?
CAL PDZ FP-1: -6; PvdQ acylase: 3; miR-122 sensor: 3; CAL PDZ FP-2: 0

What do the screens show for `O=C(Nc1ccc(Cl)cc1)c1cc(S(=O)(=O)Nc2ccccn2)ccc1Cl`?
PvdQ acylase: 13; miR-122 sensor: 19; CAL PDZ FP-2: -2

What do the screens show for `NC(=O)c1ccc(-n2nnnc2SCC(=O)c2ccc(O)c(O)c2)cc1`?
CAL PDZ FP-1: -7; PvdQ acylase: 11; miR-122 sensor: 129*; CAL PDZ FP-2: -1

What do the screens show for `O=C(COc1ccc(Cl)cc1)c1ccc(O)cc1O`?
CAL PDZ FP-1: 55*; PvdQ acylase: -4; miR-122 sensor: -17; CAL PDZ FP-2: -3

What do the screens show for `CC1CCCN(C(=O)c2ccc(S(=O)(=O)Nc3ccccc3Cl)cc2)C1` (stereo not given)?
CAL PDZ FP-1: -1; PvdQ acylase: -1; miR-122 sensor: 1; CAL PDZ FP-2: -3

Results for COc1cccc(S(=O)(=O)Nc2ccc3c(c2)[C@H]2C[C@H](CC(=O)NCC(F)(F)F)O[C@H](CO)[C@H]2O3)c1 ?
miR-122 sensor: -2[16.7 µM]
